From PubChem
S1P4 antag: human S1P4 receptor antagonism; O95977; inhibition, % at 4.98 µM; S1P4-expressing cells, antagonist mode, reporter read-out; 220,000 tested, 0.26% active; in the data active means inhibition above about 29%;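 further: 0% = wells stimulated with agonist and 100% = vehicle wells without agonist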
Target sequence (O95977 whole entry, looked up): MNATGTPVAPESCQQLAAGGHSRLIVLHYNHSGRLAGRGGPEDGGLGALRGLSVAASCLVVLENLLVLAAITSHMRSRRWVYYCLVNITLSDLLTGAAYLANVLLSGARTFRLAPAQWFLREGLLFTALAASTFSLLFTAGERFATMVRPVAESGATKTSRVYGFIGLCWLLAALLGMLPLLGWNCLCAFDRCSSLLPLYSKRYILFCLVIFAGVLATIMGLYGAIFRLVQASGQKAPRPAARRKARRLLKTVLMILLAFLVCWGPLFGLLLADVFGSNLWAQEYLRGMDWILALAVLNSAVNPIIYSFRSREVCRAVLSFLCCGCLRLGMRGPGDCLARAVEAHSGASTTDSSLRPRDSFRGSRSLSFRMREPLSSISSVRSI
S1P4 agonist: agonists of human S1P4 receptor; O95977; S1P4-expressing cell line, agonist reporter assay; activation, % at 4.98 µM; 220,000 tested, 0.35% active; AID 1509; in the data active means activation above about 11%;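 further: 0% = DMSO vehicle and 100% = reference agonist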
MDM2 E3 inh: blocks human Mdm2 ubiquitin ligase activity. AID 1230. Q00987. cell-based MDM2 ubiquitination luciferase reporter, 2 h; 0 = plate control, 100 = twice control, blank-subtracted. signal enhancement, % at 5 µM. 210,000 tested, 0.11% active;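 active means signal enhancement of 30% or more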;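 further: luminescence tracks abundance of the self-degrading MDM2-luciferase fusion protein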
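Assay system: mammalian cells stably expressing self-ubiquitinating, self-degrading MDM2 E3–luciferase fusion. Quantity: 2000 cells in each well. Medium: DMEM culture medium. Compound dosing: single-point 5 µM. Timing: cell settling 4 h, compound treatment 2 h, both 37 °C. Technique: luciferase luminescence. Read-out basis: percent signal gain over controls, blank-subtracted. Benchmarks: plate controls and plate blanks.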
S1P3 antagonist: S1P3 (human) receptor antagonism; AID 485; CHO S1P3 NFAT-BLA reporter, FRET fluorescence, antagonist mode; inhibition, % at 4.98 µM; Q99500; 170,000 tested, 0.27% active;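 active means inhibition above the plate cutoff, the mean inhibition of test wells on that plate plus 3 SD, cut at about 28% in these data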;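 further: cells challenged with S1P at its EC80 of 0.8 µM; blue over green emission ratio from cleaved BLA substrate after 4 h stimulation; 0% = S1P-stimulated wells and 100% = unstimulated DMSO-only wells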
L major viab: Leishmania major promastigote growth inhibition; AID 1063; inhibition, % at 10 µM; 200,000 tested, 9% active; Leishmania major promastigotes, resazurin fluorescence viability; in the data active means inhibition above about 50%;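 further: promastigotes grown with compound for 44 hours at 28 °C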
Numbers without * were called inactive; x = no result shown. The sample as a whole holds a higher share of hits than the screen did.

SMILES	S1P4 antag	S1P4 agonist	MDM2 E3 inh	S1P3 antagonist	L major viab
COc1ccc2c(-c3cc4ccc(OCc5ccc(F)cc5)cc4oc3=O)cc(=O)oc2c1	-10	-1	-13	10	52*
c1ccc(-c2ccccc2OCCOCCN2CCc3ccccc3C2)cc1	11	0	-4	-15	77*
CCc1cccc2c(C(=O)CCl)c[nH]c12	-11	1	-17	-2	58*
Cc1cccc(OCCC(=O)Nc2ccc(F)c(Cl)c2)c1	-3	0	-8	-8	65*
CCOC(=O)c1c(-c2ccccc2)csc1NC(=O)CCN1CCOCC1	-15	0	-8	6	98*
NC(=S)N/N=C\c1ccccc1OCc1ccccc1	-3	0	11	16	68*
CC(=O)c1cc(CN2CCN(Cc3ccccc3)C(CCO)C2)cs1 (stereo unspecified)	3	1	-13	6	65*
O=C(Nc1ccc(-c2nc3ccccc3[nH]2)cc1)c1ccc(N2C(=O)CCC2=O)cc1	-12	1	-5	5	50*
COc1cccc(-c2[nH]nc3c2C(c2ccsc2)C(C#N)=C(N)O3)c1 (stereo unspecified)	-6	0	31*	x	14
Cc1ccc(S(=O)(=O)NC(=O)COc2ccccc2C(N)=O)cc1	25	-1	-6	-20	2
CC(C)(C)OC(=O)N[C@@H](Cc1ccccc1)[C@H](O)c1ccco1	x	x	6	x	x
COC(=O)c1ccc(C(=O)OC)c(NC(=O)c2cc3ccccc3o2)c1	0	1	x	x	-6
Cc1ccc(C)c(N(CC(=O)NCc2ccc3c(c2)OCO3)C(=O)CCC(=O)Nc2ccccn2)c1	9	-2	-9	-33	56*
CS(=O)(=O)N1CCc2cc(-c3csc(NC(=O)Cc4ccccc4)n3)ccc21	3	2	2	x	25
CCN(CC)CCNC(=S)Nc1ccc(Cl)cc1	-1	1	-12	-8	-6
CCN1CCN(C(=O)C2CCN(Cc3nc(-c4cccc(Cl)c4)oc3C)CC2)CC1	-8	-1	1	-15	66*
CN(C)c1ccc(C(=S)N2CCCCCC2)cc1	-12	2	-13	x	76*
CSc1ccccc1C(=O)N1CCN(c2ncccn2)CC1	-15	-1	-3	-14	-8
O=C(CN1CCN(C2CCCCC2)CC1)Nc1ccccc1-c1ccccc1	6	-1	17	x	59*
CC(NC(=O)C12CC3CC(CC(C3)C1)C2)C(=O)N/N=C/C1=C(N2CCOCC2)C(=C\c2ccccc2)/CC1 (stereo unspecified)	6	1	-1	-2	100*
CSc1ccc(/C=N/NC(=O)c2cccc(O)c2)cc1	4	0	-67	x	-1
C=C1C(=O)[C@@]23[C@H](O)C[C@@H]4C(C)(C)CC[C@H](O)[C@]4(C)[C@@H]2C[C@H](O)[C@@H]1[C@H]3O	25	1	x	-16	29
Cc1ccc(S(=O)(=O)CCC(=O)OCc2ccc(Cl)cc2)cc1	-12	0	-12	-3	55*
O=C1N/C(=C\c2ccc(O)cc2)C(=O)c2ccccc21	-4	2	-17	x	100*
S=C(c1ccc(N2CCOCC2)cc1)N1CCCCC1	-10	-1	-10	-2	81*
SMILES	S1P4 antag	S1P4 agonist	MDM2 E3 inh	S1P3 antagonist	L major viab
COc1cc2cc(CN(CCc3ccccc3C)C(=S)NCCCN(C)C)c(=O)[nH]c2cc1OC	-8	-1	-17	0	78*
CCOC(=O)C(NC(=O)c1ccc(OC)cc1)(N1CCCC1=O)C(F)(F)F (stereo unspecified)	-18	0	-7	11	-3
COc1ccc(CCNC(=O)c2cc(-c3ccc(C)c(C)c3O)n[nH]2)cc1OC	-16	-1	2	x	93*
CCCCOc1ccc(C(O)C(CN2CCCCC2)c2ccccc2)cc1 (stereo unspecified)	9	1	-20	13	70*
Nn1cnc2c(c1=O)C1(CCCCC1)Cc1ccccc1-2	-6	1	x	9	-2
O=S(=O)(c1ccc2ccccc2c1)N1CCCCCC1	-16	1	-9	-1	-6
CC(C)c1ccc(N(CC(=O)Nc2ccc(S(=O)(=O)N3CCOCC3)cc2)S(C)(=O)=O)cc1	2	0	-25	x	90*
O=C(CCC1CCCCC1)NCc1ccncc1	-23	-1	-22	82*	-5
CCOC(=O)Cc1csc(NC(=O)NC2(C(F)(F)F)Oc3ccccc3O2)n1	2	-4	-15	x	90*
CCOC(=O)c1ccc(NC(=O)c2ccccc2C)cc1	-4	1	24	13	8
Cc1cc(N2CCN(C)CC2)nc2ccc(NC(=O)c3ccccc3F)cc12	2	-3	-24	-3	42
CC[n+]1c(/C=C2\C=C(C)CC(C)C2)sc2ccccc21 (stereo unspecified)	-5	1	-12	x	100*
CC1CCN(C(=O)CN(c2ccc(Cl)c(C(F)(F)F)c2)S(C)(=O)=O)CC1	-12	2	-9	x	69*
O=C(Oc1cccc(NC(=O)c2cccs2)c1)c1cccc(S(=O)(=O)N2CCCC2)c1	2	0	-10	1	62*
COc1cccc(C(=O)Nc2cccc(NC(C)=O)c2)c1	-17	2	-3	-61	-6
Cc1ccc(NC(=O)CSc2nnc(NC(=O)c3ccc(S(=O)(=O)N4CCOCC4)cc3)s2)cc1	-21	0	-15	10	-12
CCCCN1C(=S)NC[C@@H]1Cc1ccccc1	-21	2	x	4	2
COc1cccc(C2SCC(=O)N2c2ccc(Br)cc2)c1OC (stereo unspecified)	1	1	10	-2	33
O=C(Cc1cccc2ccccc12)N/N=C1\CCCc2ccccc21	-17	3	-18	x	64*
CC(=O)c1ccc(OCC(O)CN2CCN(Cc3ccccc3)CC2)cc1 (stereo unspecified)	-13	-4	-22	-4	94*
NC(=O)c1ccc2c(=O)n3c(-c4cccs4)csc3nc2c1	x	x	10	x	x
COC(=O)NNC(=S)Nc1ccc(Br)cc1	-6	4	-1	0	-4
CCn1cc(/C=N\NC(=O)c2ccccc2Cl)cn1	-12	2	2	4	-6
COc1cc(/C=N/Nc2nc(C)cc(C)n2)ccc1OC(=O)c1ccco1	13	-5	-7	2	51*
COc1ccc(/C=N/Nc2nnc(Cc3ccc(OC)c(OC)c3)c(=O)[nH]2)cc1OC	-14	-1	3	-16	81*
Cn1c(=N)n(CC(=O)c2cccs2)c2ccccc21	-23	-1	-33	x	-5
CC(C)(CO)NCC(O)COc1ccc2c(c1)CCC2 (stereo unspecified)	-6	-2	x	-2	7
